Shown are actives, neighbours in structure and some others; about 2.3% of the full set was active somewhere.
DNA FID counter: fluorescent intercalator displacement, NS3 helicase counter-screen. DNA fluorescent intercalator displacement, fluorescence. inhibition, % at 7.9 µM. 0.17% of 290,000 active. AID 1845; in the data active means inhibition above about 37%;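 further: higher means more ethidium bromide displaced from hairpin DNA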
TRPC6 act: activates the mouse TRPC6 cation channel; B-score at 10 µM; 0.13% of 310,000 active; HEK293-TRPC6 membrane potential dye fluorescence; active compounds read high;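 active means B-score of the integrated fluorescence ratio above library mean plus 3 SD, and starting fluorescence ratio within library mean plus 5 SD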;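 further: higher score means more depolarization so channel activation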
TRPC4 act: TRPC4 (mouse) channel activation. 0.49% of 310,000 active. AID 2237. B-score at 10 µM. HEK293 TRPC4beta/mu-opioid, Fluo4 calcium fluorescence; active compounds read high;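 active means B-score above 5 SD of library B-scores, and initial fluorescence ratio not above library mean plus 5 SD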;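 further: positive B-score marks a calcium rise read as TRPC4 activation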
Target sequence (Q9QUQ5 whole entry, looked up): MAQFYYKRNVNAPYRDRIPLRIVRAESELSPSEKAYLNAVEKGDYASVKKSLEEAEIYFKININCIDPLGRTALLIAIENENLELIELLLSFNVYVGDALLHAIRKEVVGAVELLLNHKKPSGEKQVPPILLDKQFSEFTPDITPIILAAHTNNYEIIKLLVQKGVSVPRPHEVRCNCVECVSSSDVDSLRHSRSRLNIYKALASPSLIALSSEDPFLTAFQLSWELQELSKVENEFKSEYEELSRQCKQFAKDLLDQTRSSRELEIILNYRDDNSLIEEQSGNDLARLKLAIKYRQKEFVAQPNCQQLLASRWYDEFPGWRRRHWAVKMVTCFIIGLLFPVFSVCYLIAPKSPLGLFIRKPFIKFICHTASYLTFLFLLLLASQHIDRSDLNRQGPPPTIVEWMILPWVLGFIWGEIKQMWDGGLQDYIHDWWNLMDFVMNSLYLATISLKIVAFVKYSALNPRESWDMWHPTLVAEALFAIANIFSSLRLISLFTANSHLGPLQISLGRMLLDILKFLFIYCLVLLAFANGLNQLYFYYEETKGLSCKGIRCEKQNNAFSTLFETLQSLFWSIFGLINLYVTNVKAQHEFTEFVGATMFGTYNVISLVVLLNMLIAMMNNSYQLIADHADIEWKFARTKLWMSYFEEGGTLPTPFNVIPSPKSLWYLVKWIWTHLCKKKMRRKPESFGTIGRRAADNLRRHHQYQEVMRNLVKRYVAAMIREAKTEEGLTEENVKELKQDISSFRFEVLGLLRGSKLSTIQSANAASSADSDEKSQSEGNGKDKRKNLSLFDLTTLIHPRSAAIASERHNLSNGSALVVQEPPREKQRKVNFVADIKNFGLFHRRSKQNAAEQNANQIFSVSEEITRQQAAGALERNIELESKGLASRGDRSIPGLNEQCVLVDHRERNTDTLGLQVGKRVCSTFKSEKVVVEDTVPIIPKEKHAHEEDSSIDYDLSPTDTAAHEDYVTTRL
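Assay system – TRPC4beta and mu-opioid receptor HEK293 stable cells · Measured by – Fluo4 fluorescence, kinetic · Schedule – dye loading 45 min room temperature, 110 s kinetic read · Read-out – B-scored integrated calcium fluorescence ratio · Controls – buffer and maximal DAMGO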
TRPC4 block: TRPC4 (mouse) channel inhibition; B-score at 10 µM; 0.39% of 300,000 active; HEK293 TRPC4beta/mu-opioid, DAMGO-evoked Fluo4 calcium flux; active compounds read low; Q9QUQ5;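 active means B-score over 3 SD under the library average, no early fluorescence shift, positive overall ratio signal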
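Assay system: Stable TRPC4beta/mu-opioid receptor HEK293 cells | Reagent: DAMGO in two steps, submaximal then maximal | Compound dosing: Single concentration per test compound | Signal: Fluo4 Ca2+ flux fluorescence | Evaluation: Per-well B score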
TRPC4 PAM: allosterically enhances the mouse TRPC4 cation channel; AID 2227; B-score at 10 µM; 0.42% of 310,000 active; HEK293 TRPC4beta/mu-opioid, DAMGO EC20, Fluo-4 Ca2+ flux; active compounds read high;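 active means B-score of calcium response area above 5 SD of library B-scores, with initial fluorescence ratio within 5 SD of library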
TRPC6 inhibitor: inhibitors of mouse TRPC6 channel; Q61143; HEK293-TRPC6, membrane potential dye, ACh-evoked depolarization; active compounds read low; B-score at 10 µM; 1.1% of 310,000 active; AID 2553;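 active means B-score under library mean minus 3 SD, initial fluorescence not abnormally high, positive integrated signal ratio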;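 further: B-score derived from integrated fluorescence ratio over the kinetic read; more negative B-score means stronger inhibition of depolarization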
TRPC4 spec 2: second selectivity test of TRPC6 inhibitors: effect on mouse TRPC4; shares compounds with TRPC6 inhibitor; HEK293 TRPC4/MOR, membrane potential dye fluorescence; channel activated by saturating DAMGO dose; inhibition, % at 10 µM; 42% of 920 active; AID 2776;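 active means compounds whose fluorescence signal differed from control wells by over 3 SD, either direction, in both duplicate plates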
TRPC4 spec: selectivity of TRPC6 inhibitors: effect on mouse TRPC4. shares compounds with TRPC6 inhibitor. HEK293 TRPC4/mu-opioid, membrane potential fluorescence. activity change, negative = inhibition, % at 10 µM. 61% of 920 active. AID 2777;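 active means rise or fall in signal beyond 3 SD of buffer-only wells in both replicate plates, either sign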;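 further: integrated kinetic ratio of fluorescence range over baseline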
HEK293 MPD ctr 2-1: second check of TRPC6 inhibitor effects in parental HEK293 cells. 31% of 920 active. shares compounds with TRPC6 inhibitor. signal change vs control, % at 10 µM. parental HEK293 membrane potential dye fluorescence; maximal acetylcholine challenge after compound addition;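 active means membrane potential signal moving either way by over 3 SD of the maximum-effect control, in both duplicate plates, meaning non-specific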
HEK293 MPD ctr-1: counter-screen for TRPC6 inhibitors: effect in parental HEK293 cells; parental HEK293 membrane potential dye fluorescence; 60% of 920 active; shares compounds with TRPC6 inhibitor; AID 2780; membrane potential signal change, % at 10 µM;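 active means membrane potential signal shifting up or down by more than 3 SD of buffer-only wells, on both duplicate plates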
HEK293 MPD ctr-2: parental HEK293 nonspecific activity of TRPC6 modulators; membrane potential dye fluorescence; membrane potential signal change, % at 10 µM; 51% of 2,400 active; AID 488924; shares compounds with TRPC6 inhibitor;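 active means membrane potential signal moves up or down beyond 5 SD from buffer-only wells, on both duplicate plates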
HEK293 MPD ctr 2-2: second check of TRPC6 modulator effects in parental HEK293 cells; inhibition, % at 10 µM; shares compounds with TRPC6 inhibitor; 14% of 2,400 active; AID 488926; membrane potential dye fluorescence; after compound, maximal acetylcholine stimulation;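 active means membrane potential signal drops by more than 5 SD from the mean control signal, in both duplicate plates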
TRPC4/MOR mod: selectivity of TRPC6 modulators against mouse TRPC4; HEK293 TRPC4/mu-opioid, membrane potential fluorescence; shares compounds with TRPC6 inhibitor; percent change from control (negative = decrease, positive = increase), % at 10 µM; 69% of 2,400 active;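 active means membrane potential signal moved up or down beyond 5 SD of buffer control wells, in both duplicate plates, actives on both sides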
TRPC4/MOR inh 2: second check of whether TRPC6 modulators also affect mouse TRPC4; inhibition, % at 10 µM; AID 488928; 55% of 2,400 active; shares compounds with TRPC6 inhibitor; HEK293 TRPC4/mu-opioid, membrane potential dye fluorescence; stimulated with maximal-effect DAMGO;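 active means drop in membrane potential signal beyond 5 SD of the control wells in both duplicate plates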;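 further: TRPC4 counter screen for TRPC6 hits run under conditions tuned for TRPC6 not TRPC4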
TRPC6 block conf: confirmation of mouse TRPC6 inhibitors; 43% of 3,300 active; shares compounds with TRPC6 inhibitor; HEK293-TRPC6, membrane potential dye, ACh-evoked depolarization; AID 488960; inhibition, % at 10 µM;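 active means fluorescence ratio falls more than 5 SD below the full-stimulation control mean, in both duplicate runs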;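 further: integrated fluorescence ratio of peak minus minimum over baseline after agonist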
TRPC6 act conf: confirmation of mouse TRPC6 activators | shares compounds with TRPC6 inhibitor | AID 488961 | activation, % at 10 µM | HEK293-TRPC6 membrane potential dye fluorescence, FDSS | 11% of 2,800 active;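 active means ratio signal rise beyond 5 SD above unstimulated control wells' mean, seen in both duplicate runs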
A number is an active result; – = inactive; · = not tested or not shown.

SMILES | DNA FID counter | TRPC6 act | TRPC4 act | TRPC4 block | TRPC4 PAM | TRPC6 inhibitor | HEK293 MPD ctr-2 | HEK293 MPD ctr 2-2 | TRPC4/MOR mod | TRPC4/MOR inh 2 | TRPC6 block conf | TRPC6 act conf | others
CN(C)S(=O)(=O)c1cccc(C(=O)Nc2cc(Cl)ccc2O)c1 | – | – | – | – | – | – | · | · | · | · | · | ·
CC1CCN(C(=O)c2ccc3c(c2NCCO)C(=O)c2ccccc2C3=O)CC1 | – | – | – | – | – | -7.7 | -209% | – | -35% | 76% | 51% | –
O=C(O)/C=C/C(=O)Nc1ccc(N2CCOCC2)nc1N1CCOCC1 | – | – | – | – | – | – | · | · | · | · | · | ·
CCN(CC)CCCC(C)NC(=O)c1c(NC(=O)c2ccccc2)sc2c1CCCC2 (configuration not stated) | – | – | – | – | – | -6.1 | – | – | -20% | 81% | 60% | –
C=CCNC(=O)CN1N=C(c2ccc(C)cc2)CCC1=O | – | – | – | – | – | – | · | · | · | · | · | ·
COc1ccccc1-c1coc2c(CN3CCCC(C)C3)c(O)ccc2c1=O (configuration not stated) | – | – | – | – | – | -5.9 | – | – | – | – | – | –
O=[N+]([O-])c1ccc(C2CC(c3ccccc3)=Nc3ccccc3S2)cc1 (configuration not stated) | – | – | – | – | – | – | · | · | · | · | · | ·
COc1ccccc1/C=C/C=C1N=C(/C=C/c2ccc(Cl)cc2)OC/1=O | – | – | – | – | – | -5.9 | 554% | – | 32% | – | – | ·
Cc1nc2ccc(C(=O)N3CCN(Cc4ccccc4)CC3)cc2[nH]1 | – | – | – | – | – | – | · | · | · | · | · | ·
COc1ccc(-c2nc(C#N)c(NCCCN(C)C)o2)cc1OC | – | – | – | – | – | -6.37 | – | – | – | – | – | –
COc1cccc(C2CC(C(F)(F)F)n3ncc(C(=O)NCC4CCCO4)c3N2)c1 (configuration not stated) | – | – | – | – | – | -5.6 | – | – | – | – | – | –
CCCCn1c(/C=N/Nc2nc3ccccc3[nH]2)nc2ccccc21 | – | – | – | – | – | – | · | · | · | · | · | ·
CC(C)n1nnnc1SCC(=O)Nc1ccccc1F | – | – | – | – | – | – | · | · | · | · | · | ·
CCOC(=O)c1c(C)n(-c2ccc(OC)cc2)c2ccc(O)c(CN(C)C)c12 | – | – | – | – | – | -8.8 | · | · | · | · | 60% | – | TRPC4 spec 2=46%;TRPC4 spec=-17%;HEK293 MPD ctr 2-1=–;HEK293 MPD ctr-1=-286%
CC(NC(=O)c1ccc(CS(C)(=O)=O)cc1)C1CC2CCC1C2 (configuration not stated) | – | – | – | – | – | – | · | · | · | · | · | ·
COc1ccc(S(=O)(=O)NCC2CCC(C(=O)O)CC2)cc1 (configuration not stated) | – | – | – | – | – | – | · | · | · | · | · | ·
COc1ccc2nc(C)cc(NCCN3CCOCC3)c2c1 | – | – | – | – | – | -9.5 | -328% | 88% | -64% | 54% | 65% | –
Cc1cc(C)n(-c2nc(-n3nc(C)cc3C)c3c4c(sc3n2)COC(C)(C)C4)n1 | – | – | – | – | – | – | · | · | · | · | · | ·
CCOc1cc(C(C(=O)NCC2CCCO2)N(C(=O)Cn2nnc3ccccc32)c2ccccc2C(C)=O)ccc1O (configuration not stated) | – | – | – | – | – | – | · | · | · | · | · | ·
CC(OC(=O)c1nc(Cl)ccc1Cl)C(=O)Nc1ccccc1F (configuration not stated) | · | – | – | – | – | – | · | · | · | · | · | ·
CC(C)N(CC#CCC(O)(c1ccccc1)c1ccccc1)C(C)C | – | – | – | – | – | – | · | · | · | · | · | ·
O=C(c1cc(Br)ccc1Cl)N1CCN(c2ccccn2)CC1 | – | – | – | – | – | – | · | · | · | · | · | ·
Cc1ccc2nc3c(cc(C(=O)NCCN4CCOCC4)c(=N)n3CCCN3CCOCC3)c(=O)n2c1 | 79 | – | – | – | – | -7.5 | · | · | · | · | 83% | · | TRPC4 spec 2=72%;TRPC4 spec=–;HEK293 MPD ctr 2-1=-174%;HEK293 MPD ctr-1=–
Cc1nc2c(C)cccc2c2c1COC2 | – | – | – | – | – | -9.1 | · | · | · | · | 61% | – | TRPC4 spec 2=–;TRPC4 spec=-30%;HEK293 MPD ctr 2-1=36%;HEK293 MPD ctr-1=-434%
CCOC(=O)/C(=C/c1ccc(N2CCC(c3ccccc3)=N2)cc1)C(C)=O | – | 14 | – | – | – | – | 582% | – | 51% | – | – | 43%
SMILES | DNA FID counter | TRPC6 act | TRPC4 act | TRPC4 block | TRPC4 PAM | TRPC6 inhibitor | HEK293 MPD ctr-2 | HEK293 MPD ctr 2-2 | TRPC4/MOR mod | TRPC4/MOR inh 2 | TRPC6 block conf | TRPC6 act conf | others
CC(C)(C)SCCNC(=O)COc1ccc(Cl)cc1 | – | – | – | – | – | -5.3 | – | – | – | – | – | ·
Cn1c(=O)cc2c3c(c(N4CCCCC4)ccc31)C(=O)c1ccccc1-2 | – | – | – | – | – | -5.1 | -182% | – | -42% | 54% | 39% | –
CCCCCCn1cc(C(=O)O)c(=O)c2cc(F)c(N3CCN(C)CC3)cc21 | – | – | – | – | – | -5.55 | -267.5% | 70.0% | -52.0% | 51.5% | 44.0% | –
O=C(NCCCN1CCOCC1)c1cc2c([nH]c3ccccc32)c(-c2cccc(Br)c2)n1 | – | – | – | – | – | -8.77 | · | · | · | · | 54.1% | – | TRPC4 spec 2=–;TRPC4 spec=–;HEK293 MPD ctr 2-1=–;HEK293 MPD ctr-1=–
CSc1ccc(CN(C)Cc2cc(=O)oc3c(C)c(C)ccc23)cc1 | – | – | – | – | – | – | · | · | · | · | · | ·
O=C(Cc1ccc(Br)cc1)N/N=C/c1cccnc1 | – | – | – | – | – | – | · | · | · | · | · | ·

Source: PubChem BioAssay (several laboratories)
